Source: ChEMBL document CHEMBL4184173, “Synthesis and in vitro evaluations of 6-(hetero)-aryl-imidazo[1,2-b]pyridazine-3-sulfonamide's as an inhibitor of TNF-α production” (Bioorg Med Chem Lett, 2018)
pIC50: −log10 of the molar value.

Tests used:
PBMC = test: Cytotoxicity against human PBMC by MTS assay; format: cell-based
In short: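 Cells from the LPS-stimulated hPBMC assay were given MTS-[…] reagent and incubated 5-6 h until absorbance reached 0.5. Read at 490 nm. Percent cytotoxicity was calculated from mean absorbance relative to the 0.5% DMSO vehicle control.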

Tumor necrosis factor = molecular target: T1, Tumor necrosis factor (Mus musculus, UniProt P06804); test: Inhibition of mouse recombinant TNF-alpha binding to antibody preincubated for 30 mins followed by antibody addition measured after 2 hrs by ELISA
T1 sequence (P06804 whole entry): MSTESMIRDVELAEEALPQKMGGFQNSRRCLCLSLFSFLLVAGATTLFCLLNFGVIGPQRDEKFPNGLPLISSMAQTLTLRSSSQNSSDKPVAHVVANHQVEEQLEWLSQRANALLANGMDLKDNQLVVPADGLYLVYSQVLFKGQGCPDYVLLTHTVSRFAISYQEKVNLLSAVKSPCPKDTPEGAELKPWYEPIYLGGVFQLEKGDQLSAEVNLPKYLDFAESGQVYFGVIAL

L929 = test: Cytoprotective against human TNF-alpha-induced cell death in mouse L929 cells by MTT assay; format: functional, cell-based

SMILES | pIC50 (PBMC) | other results
COc1ccc(-c2ccc3ncc(S(=O)(=O)N4CCC(C#N)(c5ccccc5)CC4)n3n2)cc1OC | < 4.52 | –
CS(=O)(=O)c1ccc(-c2ccc3ncc(S(=O)(=O)N4CCN(Cc5ccccc5)CC4)n3n2)cc1 | < 4.52 | –
CCN1CCN(S(=O)(=O)c2cnc3ccc(-c4cncc(F)c4)nn23)CC1 | < 4.52 | –
O=S(=O)(c1cnc2ccc(-c3cccnc3)nn12)N1CCN(c2ccccn2)CC1 | < 4.52 | –
CCN1CCN(S(=O)(=O)c2cnc3ccc(-c4ccc(OC)cc4)nn23)CC1 | < 4.52 | –
COc1ccc(-c2ccc3ncc(S(=O)(=O)NCC4CCCO4)n3n2)cn1 (centres undefined) | < 4.52 | –
O=S(=O)(c1cnc2ccc(Cl)nn12)N1CCN(c2ccccn2)CC1 | < 4.52 | –
CCCCn1cnc(CC(c2c(O)c3ccccc3oc2=O)c2c(O)c3ccccc3oc2=O)c1Cl | – | pIC50 (Tumor necrosis factor): 4.78
COc1cccc(CNS(=O)(=O)c2cnc3ccc(-c4ccc(OC)nc4)nn23)c1 | < 4.52 | –
O=S(=O)(NCC1CCCO1)c1cnc2ccc(Cl)nn12 (centres undefined) | < 4.52 | –
CS(=O)(=O)c1ccc(-c2ccc3ncc(S(=O)(=O)NCC4CCCO4)n3n2)cc1 (centres undefined) | < 4.52 | –
O=S(=O)(c1cnc2ccc(-c3cncc(F)c3)nn12)N1CCN(c2ccccn2)CC1 | < 4.52 | –
CS(=O)(=O)c1ccc(-c2ccc3ncc(S(=O)(=O)N4CCC(C#N)(c5ccccc5)CC4)n3n2)cc1 | < 4.52 | –
N#CC1(c2ccccc2)CCN(S(=O)(=O)c2cnc3ccc(Cl)nn23)CC1 | < 4.52 | –
Nc1ncc(-c2ccc3ncc(S(=O)(=O)N4CCN(c5ccccn5)CC4)n3n2)cc1C(F)(F)F | < 4.52 | –
N#CC1(c2ccccc2)CCN(S(=O)(=O)c2cnc3ccc(-c4cncc(C(F)(F)F)c4)nn23)CC1 | < 4.52 | –
NS(=O)(=O)c1cnc2ccc(Cl)nn12 | < 4.52 | –
O=S(=O)(c1cnc2ccc(Cl)nn12)N1CCN(c2ccccc2)CC1 | < 4.52 | –
O=S(=O)(NCC1CCCO1)c1cnc2ccc(-c3cncc(C(F)(F)F)c3)nn12 (centres undefined) | < 4.52 | –
COc1ccc(-c2ccc3ncc(S(=O)(=O)NCC4CCCO4)n3n2)cc1 (centres undefined) | < 4.52 | –
COc1cccc(CNS(=O)(=O)c2cnc3ccc(-c4cccnc4)nn23)c1 | < 4.52 | –
CCN1CCN(S(=O)(=O)c2cnc3ccc(-c4cncc(C(F)(F)F)c4)nn23)CC1 | < 4.52 | –

SMILES | pIC50 (PBMC) | other results
COc1ccc(C2CNC(=O)C2)cc1OC1CCCC1 (centres undefined) [ROLIPRAM] | < 4.52 | –
COc1cccc(CNS(=O)(=O)c2cnc3ccc(-c4ccc(S(C)(=O)=O)cc4)nn23)c1 | < 4.52 | –
Nc1ncc(-c2ccc3ncc(S(N)(=O)=O)n3n2)cc1C(F)(F)F | < 4.52 | –
COc1cccc(CNS(=O)(=O)c2cnc3ccc(Cl)nn23)c1 | < 4.52 | –
O=S(=O)(NCC1CCCO1)c1cnc2ccc(-c3cccnc3)nn12 (centres undefined) | < 4.52 | –
O=S(=O)(c1cnc2ccc(-c3cccnc3)nn12)N1CCN(Cc2ccccc2)CC1 | < 4.52 | –
CCN1CCN(S(=O)(=O)c2cnc3ccc(-c4ccc(OC)nc4)nn23)CC1 | < 4.52 | –
CCN1CCN(S(=O)(=O)c2cnc3ccc(-c4ccc(S(C)(=O)=O)cc4)nn23)CC1 | < 4.52 | –
O=S(=O)(c1cnc2ccc(Cl)nn12)N1CCN(Cc2ccccc2)CC1 | < 4.52 | –
O=S(=O)(NCC1CCCO1)c1cnc2ccc(-c3cncc(F)c3)nn12 (centres undefined) | < 4.52 | –
CCN1CCN(S(=O)(=O)c2cnc3ccc(Cl)nn23)CC1 | < 4.52 | –
COc1cccc(CNS(=O)(=O)c2cnc3ccc(-c4cncc(C(F)(F)F)c4)nn23)c1 | < 4.52 | –
CCN1CCN(S(=O)(=O)c2cnc3ccc(-c4cccnc4)nn23)CC1 | < 4.52 | –
O=S(=O)(c1cnc2ccc(-c3cncc(F)c3)nn12)N1CCN(Cc2ccccc2)CC1 | < 4.52 | –
COc1cccc(CNS(=O)(=O)c2cnc3ccc(-c4cnc(N)c(C(F)(F)F)c4)nn23)c1 | < 4.52 | –
N#CC1(c2ccccc2)CCN(S(=O)(=O)c2cnc3ccc(-c4cncc(F)c4)nn23)CC1 | < 4.52 | –
CS(=O)(=O)c1ccc(-c2ccc3ncc(S(=O)(=O)N4CCN(c5ccccn5)CC4)n3n2)cc1 | < 4.52 | –
O=S(=O)(c1cnc2ccc(-c3cncc(C(F)(F)F)c3)nn12)N1CCN(c2ccccn2)CC1 | < 4.52 | –
O=C1/C(=N/Nc2ccc(Cl)c([N+](=O)[O-])c2)C(c2ccccc2)NN1c1nc(-c2ccccc2)cs1 (centres undefined) | – | pIC50 (L929): 5.05
COc1ccc(-c2ccc3ncc(S(=O)(=O)N4CCN(c5ccccn5)CC4)n3n2)cn1 | < 4.52 | –
N#CC1(c2ccccc2)CCN(S(=O)(=O)c2cnc3ccc(-c4cccnc4)nn23)CC1 | < 4.52 | –
COc1cccc(CNS(=O)(=O)c2cnc3ccc(-c4cncc(F)c4)nn23)c1 | < 4.52 | –
